pIC50: −log10 of the molar value. Values after ≈ are worked out from the molar mass of the structure shown.
Key:
[1] = system: Pseudomonas aeruginosa; test: Antimicrobial activity against Pseudomonas aeruginosa PAO1 by Etest method; format: functional
[2] = system: Escherichia coli; test: Antimicrobial activity against Escherichia coli XL1-Blue harboring pUCP carrying VIM-1 gene by Etest method; format: functional
Procedure, shortened: (§1)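 Etest MICs of piperacillin, piperacillin-tazobactam, ceftazidime, cefepime, cefotaxime, aztreonam, imipenem and meropenem, run per manufacturer's recommendations. Strains were E. coli XL1-Blue or P. aeruginosa PAO1 carrying pUCP24-derived plasmids with blaVIM-1 or blaVIM-13 (cloned by EcoRI) inserted in the lacZ-promoter orientation. E. coli transformants were selected on 10 μg/ml gentamicin MacConkey agar; PAO1 electroporants were selected on 50 μg/ml gentamicin LB agar.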

[3] = system: Pseudomonas aeruginosa; test: Antimicrobial activity against Pseudomonas aeruginosa isolate PA-SD2 harboring blaVIM-1 gene by Etest method; format: functional
[4] = system: Pseudomonas aeruginosa; test: Antimicrobial activity against Pseudomonas aeruginosa PAO1 harboring pUCP carrying VIM-13 gene by Etest method; format: functional; procedure, shortened: as §1
[5] = system: Pseudomonas aeruginosa; test: Antimicrobial activity against Pseudomonas aeruginosa PAO1 harboring pUCP carrying VIM-1 gene by Etest method; format: functional; procedure, shortened: as §1
[6] = system: Pseudomonas aeruginosa; test: Antimicrobial activity against Pseudomonas aeruginosa isolate PA-SL2 harboring blaVIM-13 gene by Etest method; format: functional
[7] = system: Escherichia coli; test: Antimicrobial activity against Escherichia coli XL1-Blue by Etest method; format: functional
[8] = system: Escherichia coli; test: Antimicrobial activity against Escherichia coli XL1-Blue harboring pUCP carrying VIM-13 gene by Etest method; format: functional; procedure, shortened: as §1
[9] = molecular target: Class B carbapenemase VIM-13 (Pseudomonas aeruginosa, UniProt Q2HY42); test: Inhibition of Pseudomonas aeruginosa VIM-13 beta-lactamase after 10 mins
Procedure, shortened: (§2)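 Zn2+-removal inactivation of purified VIM-1 or VIM-13, tested with varied concentrations of EDTA, dipicolinic acid or 1,10-o-phenanthroline. Enzyme and chelator were incubated 10 min at 20°C in 50 mM HEPES pH 7.5 with 20 μg/ml BSA, then 100 μM imipenem hydrolysis was measured as the reporter. IC50 is the chelator level halving hydrolytic activity.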

[10] = molecular target: Beta-lactamase VIM-1 (Pseudomonas aeruginosa, UniProt Q9XAY4); test: Inhibition of Pseudomonas aeruginosa VIM-1 beta-lactamase after 10 mins; procedure, shortened: as §2
[11] = system: Escherichia coli; test: Antimicrobial activity against Escherichia coli XL1-Blue harboring pGEM-T carrying aacA4 gene by Etest method; format: functional
[12] = system: Escherichia coli; test: Antimicrobial activity against Escherichia coli XL1-Blue harboring pGEM-T carrying aacA4 Ala108Thr mutant gene by Etest method; format: functional

| Compound | MIC [1] | MIC [2] | MIC [3] | MIC [4] | MIC [5] | MIC [6] | MIC [7] | MIC [8] | pIC50 [9] | pIC50 [10] | MIC [11] | MIC [12] |
| --- | --- | --- | --- | --- | --- | --- | --- | --- | --- | --- | --- | --- |
| CO/N=C(\C(=O)N[C@@H]1C(=O)N2C(C(=O)O)=C(COC(C)=O)CS[C@H]12)c1csc(N)n1 [CEFOTAXIME] | 16 µg/mL (≈ 35.1 µM) | > 256 µg/mL | > 256 µg/mL | > 256 µg/mL | > 256 µg/mL | > 256 µg/mL | 0.19 µg/mL (≈ 0.417 µM) | > 256 µg/mL |  |  |  |  |
| O=C(O)CN(CCN(CC(=O)O)CC(=O)O)CC(=O)O [EDETIC ACID] |  |  |  |  |  |  |  |  | 3.60 | 5.03 |  |  |
| C[C@@H](O)[C@H]1C(=O)N2C(C(=O)O)=C(SCCNC=N)C[C@H]12 [IMIPENEM ANHYDROUS] | 1.5 µg/mL (≈ 5.01 µM) | 1 µg/mL (≈ 3.34 µM) | > 32 µg/mL | > 32 µg/mL | > 32 µg/mL | 24 µg/mL (≈ 80.2 µM) | 0.25 µg/mL (≈ 0.835 µM) | 1 µg/mL (≈ 3.34 µM) |  |  |  |  |
| NC[C@H]1O[C@H](O[C@H]2[C@H](O)[C@@H](O[C@H]3O[C@H](CO)[C@@H](O)[C@H](N)[C@H]3O)[C@H](N)C[C@@H]2N)[C@H](N)C[C@@H]1O [TOBRAMYCIN] |  |  | 16 µg/mL (≈ 34.2 µM) |  |  | 48 µg/mL (≈ 103 µM) | 0.25 µg/mL (≈ 0.535 µM) |  |  |  | 2 µg/mL (≈ 4.28 µM) | 2 µg/mL (≈ 4.28 µM) |
| O=C(O)c1cccc(C(=O)O)n1 [DIPICOLINIC ACID] |  |  |  |  |  |  |  |  | 4.32 | 4.38 |  |  |
| CO/N=C(\C(=O)N[C@@H]1C(=O)N2C(C(=O)[O-])=C(C[N+]3(C)CCCC3)CS[C@H]12)c1csc(N)n1 | 1 µg/mL (≈ 2.08 µM) | 12 µg/mL (≈ 25 µM) | > 256 µg/mL | 64 µg/mL (≈ 133 µM) | > 256 µg/mL | 32 µg/mL (≈ 66.6 µM) | 0.19 µg/mL (≈ 0.395 µM) | 1 µg/mL (≈ 2.08 µM) |  |  |  |  |
| GENTAMICIN |  |  | 48 µg/mL |  |  | > 256 µg/mL | 0.19 µg/mL |  |  |  | 1 µg/mL | 1 µg/mL |
| c1cnc2c(c1)ccc1cccnc12 [PHENANTHROLINE] |  |  |  |  |  |  |  |  | 4.16 | 4.14 |  |  |
| C[C@@H](O)[C@H]1C(=O)N2C(C(=O)O)=C(S[C@@H]3CN[C@H](C(=O)N(C)C)C3)[C@H](C)[C@H]12 [MEROPENEM] | 0.38 µg/mL (≈ 0.991 µM) | 0.25 µg/mL (≈ 0.652 µM) | > 32 µg/mL | > 32 µg/mL | > 32 µg/mL | 12 µg/mL (≈ 31.3 µM) | 0.064 µg/mL (≈ 0.167 µM) | 0.19 µg/mL (≈ 0.495 µM) |  |  |  |  |
| O=C(O)c1cn(C2CC2)c2cc(N3CCNCC3)c(F)cc2c1=O [CIPROFLOXACIN] |  |  | > 32 µg/mL |  |  | > 32 µg/mL | 0.064 µg/mL (≈ 0.193 µM) |  |  |  | 0.064 µg/mL (≈ 0.193 µM) | 0.064 µg/mL (≈ 0.193 µM) |
| CC(C)(O/N=C(\C(=O)N[C@@H]1C(=O)N2C(C(=O)[O-])=C(C[n+]3ccccc3)CS[C@H]12)c1csc(N)n1)C(=O)O [CEFTAZIDIME] | 1 µg/mL (≈ 1.83 µM) | 32 µg/mL (≈ 58.5 µM) | > 256 µg/mL | 128 µg/mL (≈ 234 µM) | > 256 µg/mL | 32 µg/mL (≈ 58.5 µM) | 0.38 µg/mL (≈ 0.695 µM) | 6 µg/mL (≈ 11 µM) |  |  |  |  |
| NCC[C@H](O)C(=O)N[C@@H]1C[C@H](N)[C@@H](O[C@H]2O[C@H](CN)[C@@H](O)[C@H](O)[C@H]2O)[C@H](O)[C@H]1O[C@H]1O[C@H](CO)[C@@H](O)[C@H](N)[C@H]1O [AMIKACIN] |  |  | 3 µg/mL (≈ 5.12 µM) |  |  | 16 µg/mL (≈ 27.3 µM) | 0.75 µg/mL (≈ 1.28 µM) |  |  |  | 0.75 µg/mL (≈ 1.28 µM) | 0.75 µg/mL (≈ 1.28 µM) |
| C[C@H]1[C@H](NC(=O)/C(=N\OC(C)(C)C(=O)O)c2csc(N)n2)C(=O)N1S(=O)(=O)O [AZTREONAM] | 1 µg/mL (≈ 2.3 µM) | 0.125 µg/mL (≈ 0.287 µM) | 24 µg/mL (≈ 55.1 µM) | 1.5 µg/mL (≈ 3.44 µM) | 1.5 µg/mL (≈ 3.44 µM) | 4 µg/mL (≈ 9.19 µM) | 0.19 µg/mL (≈ 0.436 µM) | 0.125 µg/mL (≈ 0.287 µM) |  |  |  |  |

Source: ChEMBL document CHEMBL1275500, “Characterization of the new metallo-beta-lactamase VIM-13 and its integron-borne gene from a Pseudomonas aeruginosa clinical isolate in Spain” (Antimicrob Agents Chemother, 2008)
